# Source: publication PMC6453127 (Biochimica et biophysica acta. General subjects, 2017)
# “Also recorded” adds a separate entry of the source.
# What was measured:
# GST-Hsp90α CTD [1] = molecular target: T1, GST-Hsp90α CTD (Homo sapiens, UniProt P07900); test: ADH aggregation; type: biochemical; conditions: for inhibition of Hsp90 CTD chaperone (anti-aggregation) activity, ADH aggregation assay: 40 μM compound, 500 nM Hsp90 CTD, 55 °C, end point 90 min
# Summary of the method: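 Reaction: 6.2 μM equine ADH, with or without 500 nM GST-Hsp90α CTD and compound. Aggregation induced at 55 °C, read as absorbance at 360 nm every minute for 90 min. The 90-min endpoint was used, with the mean of ADH alone set to 100%. Three independent experiments.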
# Hsp90β [2] = molecular target: T2, Hsp90β (Homo sapiens, UniProt P08238); test: Transcreener ADP Hsp90 ATPase assay; type: biochemical
# His6-Hsp90β CTD = His6-Hsp90β CTD (Homo sapiens, UniProt P08238); test: BS3 crosslinking dimerization/oligomerization assay, His6-Hsp90β CTD; type: biochemical; conditions: for oligomerization state of His6-Hsp90β CTD (crosslinking): 2 μM protein, BS3 crosslinker
# Hsp90β [3] = molecular target: T2, Hsp90β; test: Competitive displacement of FITC-GA; type: binding; conditions: competitor 3 nM to 3 μM; 60 nM Hsp90β, 5 nM FITC-GA
# LNCaP cells = test: Western blot of Hsp90 clients and heat shock proteins in LNCaP cells; type: cell-based; conditions: 48 h
# Summary of the method: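 ATCC LNCaP cells kept in ATCC-recommended medium, authenticated and used within 20 passages. Cells treated for 48 h, trypsinised, PBS-washed and lysed in RIPA with protease inhibitors, 1 mM PMSF, 0.1% Triton X-100 and 1 mM DTT. Protein measured by Bradford before western blot. Band intensities of treated samples expressed as percentage of vehicle.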
# GST-Hsp90α CTD (626–732) = GST-Hsp90α CTD (626–732) (Homo sapiens, UniProt P07900); test: DARTs assay with GST-Hsp90α CTD; type: binding; conditions: 200 μM compound
# full-length Hsp90α = full-length Hsp90α (Homo sapiens, UniProt P07900); test: BS3 crosslinking assay, full length Hsp90α; type: biochemical; conditions: 2 μM protein; BS3 crosslinker
# Summary of the method: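 Full-length Hsp90α used at 2 μM in 50 mM NaPO₄ and 150 mM NaCl, preincubated with compound for 1 h at room temperature. BS3 crosslinker added at 66–200 μM final for 1 h at RT, then quenched with 50 mM Tris-HCl pH 7.5 for 15 min. Analysed by 10% SDS-PAGE and western blot.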
# GST-Hsp90α CTD [4] = molecular target: T1, GST-Hsp90α CTD; test: BS3 crosslinking assay, GST-Hsp90α CTD; type: biochemical; conditions: 2 μM protein; NSC145366 10 μM to 100 μM
# GST-Hsp90α NTD = GST-Hsp90α NTD (Homo sapiens, UniProt P07900); test: BS3 crosslinking assay, GST-Hsp90α NTD; type: biochemical; conditions: 2 μM protein
# Summary of the method: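 2 μM protein buffer-exchanged into 50 mM NaPO₄ and 150 mM NaCl, then preincubated with compound for 1 h at room temperature. BS3 added at 66–200 μM final for 1 h at RT, then quenched with 50 mM Tris-HCl pH 7.5 for 15 min. Boiled in SDS dye, run on 10% SDS-PAGE, western-blotted and probed with anti-GST antibody.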
# GST-Hsp90α CTD [5] = molecular target: T1, GST-Hsp90α CTD; test: ATP-agarose pulldown, Hsp90 CTD; type: binding; conditions: 200 μM compound, 6 μM CTD
# Hsp70 = Hsp70 (Homo sapiens, UniProt P0DMV8); test: Transcreener ADP Hsp70 ATPase assay; type: biochemical; conditions: 0.5 μM Hsp70; up to 200 μM
# Summary of the method: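 Stopped with EDTA stop-and-detect buffer containing ADP² antibody-IRDye QC-1 and 8 nM ADP Alexa594 tracer, 1 h at RT. Endpoint fluorescence intensity read. Three experiments, four-parameter logistic fit.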
# Sequence of His6-Hsp90β CTD (P08238 530-724): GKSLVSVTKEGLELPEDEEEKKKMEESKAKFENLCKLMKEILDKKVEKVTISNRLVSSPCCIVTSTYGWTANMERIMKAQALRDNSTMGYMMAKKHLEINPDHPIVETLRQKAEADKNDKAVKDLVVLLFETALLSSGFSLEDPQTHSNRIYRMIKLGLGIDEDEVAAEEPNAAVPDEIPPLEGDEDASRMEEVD
# T2 sequence (P08238 whole entry): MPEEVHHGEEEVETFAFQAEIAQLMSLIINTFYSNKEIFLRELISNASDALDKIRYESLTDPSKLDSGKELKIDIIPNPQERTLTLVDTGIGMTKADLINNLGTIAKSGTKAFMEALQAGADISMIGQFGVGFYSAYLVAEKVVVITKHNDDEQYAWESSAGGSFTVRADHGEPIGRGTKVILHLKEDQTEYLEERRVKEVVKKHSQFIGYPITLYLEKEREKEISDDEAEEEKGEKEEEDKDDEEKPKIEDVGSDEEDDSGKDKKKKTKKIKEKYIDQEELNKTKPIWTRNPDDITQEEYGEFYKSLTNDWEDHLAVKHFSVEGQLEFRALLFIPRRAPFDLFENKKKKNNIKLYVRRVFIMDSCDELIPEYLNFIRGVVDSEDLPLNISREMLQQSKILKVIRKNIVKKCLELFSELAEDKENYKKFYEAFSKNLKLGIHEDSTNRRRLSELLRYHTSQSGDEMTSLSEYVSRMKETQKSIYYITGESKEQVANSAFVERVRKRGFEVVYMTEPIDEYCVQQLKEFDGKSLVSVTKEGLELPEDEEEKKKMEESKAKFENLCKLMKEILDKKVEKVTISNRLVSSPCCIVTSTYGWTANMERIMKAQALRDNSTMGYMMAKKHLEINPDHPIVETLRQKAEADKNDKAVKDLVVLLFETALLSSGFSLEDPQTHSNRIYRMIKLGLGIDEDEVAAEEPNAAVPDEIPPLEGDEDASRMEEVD
# Sequence of Hsp70 (P0DMV8 whole entry): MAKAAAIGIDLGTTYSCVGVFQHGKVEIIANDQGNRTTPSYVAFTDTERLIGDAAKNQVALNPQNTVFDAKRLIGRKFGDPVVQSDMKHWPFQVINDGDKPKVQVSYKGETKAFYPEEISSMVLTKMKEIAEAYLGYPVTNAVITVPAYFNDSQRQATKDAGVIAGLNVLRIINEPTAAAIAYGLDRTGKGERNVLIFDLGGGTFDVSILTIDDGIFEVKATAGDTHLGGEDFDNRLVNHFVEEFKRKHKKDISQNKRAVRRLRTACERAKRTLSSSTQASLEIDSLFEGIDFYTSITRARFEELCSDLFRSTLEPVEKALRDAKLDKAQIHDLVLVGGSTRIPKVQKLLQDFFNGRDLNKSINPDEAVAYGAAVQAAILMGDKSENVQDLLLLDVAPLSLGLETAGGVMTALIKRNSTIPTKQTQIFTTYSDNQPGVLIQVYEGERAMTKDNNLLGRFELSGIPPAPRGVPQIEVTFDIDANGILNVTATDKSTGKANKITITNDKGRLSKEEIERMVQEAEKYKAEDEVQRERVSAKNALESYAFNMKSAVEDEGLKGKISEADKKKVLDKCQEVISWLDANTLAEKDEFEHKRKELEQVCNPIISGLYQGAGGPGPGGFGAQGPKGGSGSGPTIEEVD
smiles,measurement,setting,value
"CC(C)(c1ccc(O)cc1)c1ccc(O)cc1 [BPA, Bisphenol A]","inhibition of Hsp90 CTD chaperone (anti-aggregation) activity, ADH aggregation assay",GST-Hsp90α CTD [1],did not exhibit inhibition; also recorded: Minimal inhibition
same,"IC50, Hsp90β ATPase function","Hsp90β [2]; 0.5 μM Hsp90β, 250 μM ATP, 37 °C 30 min",does not have a measurable IC50
"CC(C)CNCC(O)COc1ccc(C(C)(C)c2ccc(OCC(O)CNCC(C)C)cc2)cc1 (stereo not shown) [Analog A8, 3,3’-((propane-2,2-diylbis(4,1-phenylene))bis(oxy))bis(1-(iso-butylamino)propan-2-ol)]",oligomerization state of His6-Hsp90β CTD (crosslinking),His6-Hsp90β CTD,CTD monomer band was eliminated
same,IC50,Hsp90β [2],~262 µM
"COC1=C2C[C@@H](C)C[C@H](OC)[C@H](O)[C@@H](C)/C=C(\C)[C@H](OC(N)=O)[C@@H](OC)/C=C\C=C(/C)C(=O)NC(=CC1=O)C2=O [GA, geldanamycin, reference compound]",competition with FITC-GA binding to Hsp90β,Hsp90β [3],compete with fluorescently labeled GA
same,"induction of classical heat shock response (Hsp70, Hsp27, Hsp40)",LNCaP cells,did induce the classical heat shock response
same,BRCA1 expression level compared to DMSO,LNCaP cells; GA control,9%
"CC(C)(c1ccc(OCC(O)CN2CCOCC2)cc1)c1ccc(OCC(O)CN2CCOCC2)cc1 (stereo not shown) [Analog A1, 3,3’-((propane-2,2-diylbis(4,1-phenylene))bis(oxy))bis(1-mor-pholinopropan-2-ol)]",oligomerization state of His6-Hsp90β CTD (crosslinking),His6-Hsp90β CTD,CTD monomer band was eliminated
"CO[C@@H]1[C@@H](O)[C@@H](O)[C@H](Oc2ccc3cc(NC(C)=O)c(=O)oc3c2C)OC1(C)C [KU-32, reference compound]",protection of Hsp90 CTD from pronase degradation (DARTs),GST-Hsp90α CTD (626–732),protects the Hsp90 CTD from pronase degradation at levels comparable
"CN1CCN(CC(O)COc2ccc(C(C)(C)c3ccc(OCC(O)CN4CCN(C)CC4)cc3)cc2)CC1 (stereo not shown) [Analog A2, 3,3’-((propane-2,2-diylbis(4,1-phenylene))bis(oxy))bis(1-(4-methylpiperazin-1-yl)propan-2-ol)]",oligomerization state of His6-Hsp90β CTD (crosslinking),His6-Hsp90β CTD,CTD monomer band was eliminated
same,IC50,Hsp90β [2],~216 µM
"CC(C)(c1ccc(OCC2CO2)cc1)c1ccc(OCC2CO2)cc1 (stereo not shown) [BADGE, bisphenol A diglycidyl ether]","inhibition of Hsp90 CTD chaperone (anti-aggregation) activity, ADH aggregation assay",GST-Hsp90α CTD [1],slight inhibition
"CC(C)(c1ccc(OCC(O)CNCc2ccco2)cc1)c1ccc(OCC(O)CNCc2ccco2)cc1 (stereo not shown) [Analog A3, 3,3’-((propane-2,2-diylbis(4,1-phenylene))bis(oxy))bis(1-((fur-an-2-ylmethyl)amino)propan-2-ol)]",oligomerization state of His6-Hsp90β CTD (crosslinking),His6-Hsp90β CTD,oligomer formation was completely inhibited
same,disruption of CTD dimer formation compared with Cm A1,"His6-Hsp90β CTD; His6-Hsp90β CTD, 200 μM BS3 (Fig. S10)",disrupt dimer formation more efficiently than Cm A1
"CO[C@H]1[C@H](OC(=O)c2ccc(C)[nH]2)[C@H](O)[C@@H](Oc2ccc3c(O)c(NC(=O)c4c[nH]c(C(=O)Nc5c(O)c6ccc(O[C@H]7OC(C)(C)[C@@H](OC)[C@H](OC(=O)c8ccc(C)[nH]8)[C@@H]7O)c(C)c6oc5=O)c4C)c(=O)oc3c2C)OC1(C)C [Cm A1, coumermycin A1, reference compound]",increase in ADH aggregation,"GST-Hsp90α CTD [1]; 50 μM, positive control",~ 40%
same,oligomerization state of His6-Hsp90β CTD (crosslinking),His6-Hsp90β CTD,increases the level of monomeric Hsp90 CTD
same,oligomerization state of full-length Hsp90α (crosslinking),full-length Hsp90α,slightly increases the monomer level of full-length Hsp90α
same,oligomerization state of GST-Hsp90α CTD (crosslinking),GST-Hsp90α CTD [4],increases the level of CTD monomers
same,oligomerization of GST-Hsp90α NTD (crosslinking),GST-Hsp90α NTD,appears to decrease oligomerization of the NTD
same,inhibition of CTD binding to ATP-agarose,GST-Hsp90α CTD [5],inhibits CTD binding to ATP
CCNC(=O)c1noc(-c2cc(C(C)C)c(O)cc2O)c1-c1ccc(CN2CCOCC2)cc1 [AUY922],competition with FITC-GA binding to Hsp90β,Hsp90β [3],compete with fluorescently labeled GA
"C=CCNC1=C2C[C@@H](C)C[C@H](OC)[C@H](O)[C@@H](C)/C=C(\C)[C@H](OC(N)=O)[C@@H](OC)/C=C\C=C(/C)C(=O)NC(=CC1=O)C2=O [Analog 17-AAG, reference compound]",inhibition of Hsp70 ATPase function,Hsp70,no effect on Hsp70 ATPase function
